For test [1], the system named is GTPase KRas (Homo sapiens), P01116 [G12C]. The test is described as follows: Binding affinity to recombinant GDP-loaded KRAS G12C mutant (unknown origin) assessed as half life at 115 uM by CPM-probe based fluorescence assay. In a few lines: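 Chemosensor competition assay. Purified recombinant GDP-loaded KRAS G12C incubated with compound, then probed at several time points with a probe detecting free unreacted Cys12 thiol. Read-out combines GDP displacement kinetics with covalent inactivation.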
Chain of GTPase KRas (Homo sapiens), P01116 [G12C] (P01116 whole entry G12C): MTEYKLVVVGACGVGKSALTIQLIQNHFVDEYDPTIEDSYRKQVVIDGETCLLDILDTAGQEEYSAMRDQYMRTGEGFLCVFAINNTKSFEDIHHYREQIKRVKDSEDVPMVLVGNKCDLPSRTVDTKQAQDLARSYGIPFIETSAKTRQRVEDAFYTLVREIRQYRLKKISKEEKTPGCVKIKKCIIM

The target of test [2] is GTPase KRas (Homo sapiens, UniProt P01116, G12C). The test is described as follows: Binding affinity to GMP-stabilized FLAG-tagged KRAS G12C mutant (unknown origin) using desthiobiotin-GTP probe by alphascreen assay. In short, it runs like this: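 Nucleotide-free recombinant KRAS G12C purified and stabilised with excess GMP, incubated with compound, then probed with GTP-desthiobiotin acyl phosphate probe (reacts with Lys16). Desthiobiotinylated protein detected by AlphaScreen (ActivAlpha). Observed reaction rates plotted against compound concentration and fit to kobs = kinact[I]/(Ki + [I]) to extract kinact and Ki.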
Chain of GTPase KRas (P01116 whole entry G12C): as above
(In general: Alpha assays give light when donor and acceptor beads are brought close together.)

Test [3] deals with GTPase KRas (Homo sapiens), P01116 [G12C]. Briefly: Binding affinity to GMP-stabilized FLAG-tagged KRAS G12C mutant (unknown origin) assessed as inactivation constant using desthiobiotin-GTP probe by alphascreen assay. In short, it runs like this:
(§1)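 Nucleotide-free purified KRAS G12C, stabilized with excess GMP, incubated with compound. Remaining enzyme then labeled by a GTP-desthiobiotin acyl phosphate probe that reacts with Lys16, and detected with AlphaScreen reagents. Reaction rates were plotted against compound concentration and fit to kobs = kinact[I]/(Ki + [I]) to estimate kinact and Ki.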

For test [4] the test system is unchanged. The test is described as follows: Binding affinity to GMP-stabilized FLAG-tagged KRAS G12C mutant (unknown origin) assessed as ratio of Kinact to Ki using desthiobiotin-GTP probe by alphascreen assay. In a few lines:
as §1

Test [5] can be described thus: Binding affinity to Mg2+ ion assessed as compound concentration required to reach Mg2+ dependent shift plateau by 31P NMR analysis.
A short description of test [6]: Binding affinity to Mg2+ ion assessed as compound concentration required to show half maximal Mg2+ dependent shift by 31P NMR analysis.

Consider `Nc1nc2c(ncn2[C@@H]2O[C@H](COP(=O)(O)CP(=O)(O)O[C@@H]3CC[C@H](NC(=O)CCl)C3)[C@@H](O)[C@H]2O)c(=O)[nH]1` (mixture of isomers), for which the T1/2 in test [1] is 42 h. Moreover, the Ki – broadly, the dissociation constant of the complex between target and ligand, obtained from inhibition or displacement – in test [2] worked out at 50000 nM. Moreover, the Kinact in test [3] was found to be 1 min⁻¹. Moreover, the Ratio in test [4] was 0.02 min⁻¹ µM⁻¹.
Take `Nc1nc2c(ncn2[C@@H]2O[C@H](COP(=O)(O)OP(=O)(O)OCCNC(=O)CCl)[C@@H](O)[C@H]2O)c(=O)[nH]1`: the T1/2 in test [1] is 0.68 h. Besides, in test [2], the Ki was 9 nM. Moreover, the Kinact in test [3] is 0.86 min⁻¹. Further, the Ratio in test [4] is 95 min⁻¹ µM⁻¹.
As to `Nc1nc2c(ncn2[C@@H]2O[C@H](COP(=O)(O)OP(=O)(O)OP(=O)(O)O)[C@@H](O)[C@H]2O)c(=O)[nH]1`, the Activity in test [5] turned out to be 2 equiv; in test [6], 0.5 equiv.
Consider `Nc1nc2c(ncn2[C@@H]2O[C@H](COP(=O)(O)CP(=O)(O)OCCNC(=O)CCl)[C@@H](O)[C@H]2O)c(=O)[nH]1`, for which, in test [1], the T1/2 amounted to 2.1 h. In test [2], this compound registered an inhibition constant (Ki) of 2700 nM. For the same compound, the Kinact in test [3] worked out at 0.06 min⁻¹. In test [4], the Ratio worked out at 0.02 min⁻¹ µM⁻¹.
For `Nc1nc2c(ncn2[C@@H]2O[C@H](COP(=O)(O)CP(=O)(O)OC3CCCN(C(=O)CCl)C3)[C@@H](O)[C@H]2O)c(=O)[nH]1` (mixture of isomers), the T1/2 in test [1] amounted to 12 h. The compound also gave a Ki in test [2] of 3500 nM. Besides, the Kinact in test [3] stood at 0.55 min⁻¹. For the same compound, the Ratio in test [4] was found to be 0.16 min⁻¹ µM⁻¹.
In the same order, the values of `Nc1nc2c(ncn2[C@@H]2O[C@H](COP(=O)(O)CS(=O)(=O)NCCNC(=O)CCl)[C@@H](O)[C@H]2O)c(=O)[nH]1` are 2.3 h, 1600 nM, 0.33 min⁻¹ and 0.2 min⁻¹ µM⁻¹.
In the same order, the values of `C=CC(=O)NCCOP(=O)(O)OP(=O)(O)OC[C@H]1O[C@@H](n2cnc3c(=O)[nH]c(N)nc32)[C@H](O)[C@@H]1O` are 0.6 h, 280 nM, 2.12 min⁻¹ and 7.6 min⁻¹ µM⁻¹.
On the same counts, the results for `Nc1nc2c(ncn2[C@@H]2O[C@H](COS(=O)(=O)NC(=O)OCCNC(=O)CCl)[C@@H](O)[C@H]2O)c(=O)[nH]1` are 9.5 h, 5000 nM, 0.24 min⁻¹ and 0.05 min⁻¹ µM⁻¹.
Turning to `Nc1nc2c(ncn2[C@@H]2O[C@H](COP(=O)(O)CP(=O)(O)OC3CCN(C(=O)CCl)C3)[C@@H](O)[C@H]2O)c(=O)[nH]1` (stereo not given in full), the T1/2 in test [1] is 1.1 h. For the same compound, the Ki in test [2] was determined as 920 nM. Moreover, in test [3], the Kinact was found to be 2.2 min⁻¹. For the same compound, the Ratio in test [4] is 2.4 min⁻¹ µM⁻¹.
In the same order, the values of `Nc1nc2c(ncn2[C@@H]2O[C@H](COP(=O)(O)C(F)(F)P(=O)(O)OCCNC(=O)CCl)[C@@H](O)[C@H]2O)c(=O)[nH]1` are 4.2 h, 380 nM, 0.365 min⁻¹ and 0.9 min⁻¹ µM⁻¹.
`Nc1nc2c(ncn2[C@@H]2O[C@H](COP(=O)(O)CP(=O)(O)O[C@@H]3CC[C@@H](NC(=O)CCl)C3)[C@@H](O)[C@H]2O)c(=O)[nH]1` (mixture of isomers): in test [1], the T1/2 worked out at 64 h. In addition, in test [2], the Ki came to 36000 nM. Further, the Kinact in test [3] was found to be 2.3 min⁻¹. Further, the Ratio in test [4] stood at 0.06 min⁻¹ µM⁻¹.
`Nc1nc2c(ncn2[C@@H]2O[C@H](COP(=O)(O)OP(=O)(O)O)[C@@H](O)[C@H]2O)c(=O)[nH]1`: the Activity in test [5] was found to be 2 equiv; in test [6] it was 0.5 equiv.
On to `Nc1nc2c(ncn2[C@@H]2O[C@H](COP(=O)(O)CC(=O)OCCNC(=O)CCl)[C@@H](O)[C@H]2O)c(=O)[nH]1`, for which the T1/2 in test [1] was 84 h. Besides, the affinity in test [2] corresponds to a Ki of 15200 nM. For the same compound, the Kinact in test [3] amounted to 0.055 min⁻¹. Further, the Ratio in test [4] came to 0.003 min⁻¹ µM⁻¹.
On the same counts, the results for `CC(C)(CNC(=O)CCl)COP(=O)(O)CP(=O)(O)OC[C@H]1O[C@@H](n2cnc3c(=O)[nH]c(N)nc32)[C@H](O)[C@@H]1O` are 20 h, 5000 nM, 0.14 min⁻¹ and 0.028 min⁻¹ µM⁻¹.
For the compound `Nc1nc2c(ncn2[C@@H]2O[C@H](COP(=O)(O)C(F)(F)P(=O)(O)OCCCNC(=O)CCl)[C@@H](O)[C@H]2O)c(=O)[nH]1`, the T1/2 in test [1] came out at 1.06 h. This compound registered a Ki in test [2] of 382 nM. The Kinact in test [3] was 0.3 min⁻¹. For the same compound, the Ratio in test [4] is 0.8 min⁻¹ µM⁻¹. For the same compound, in test [6], the Activity is less than 20 equiv.
In the case of `Nc1nc2c(ncn2[C@@H]2O[C@H](COP(=O)(O)C(F)P(=O)(O)OCCNC(=O)CCl)[C@@H](O)[C@H]2O)c(=O)[nH]1` (mixture of isomers), the T1/2 in test [1] was 6.6 h. Further, the Ki in test [2] stood at 8000 nM. For the same compound, the Kinact in test [3] is 0.21 min⁻¹. Moreover, the Ratio in test [4] came out at 0.03 min⁻¹ µM⁻¹.
Consider `Nc1nc2c(ncn2[C@@H]2O[C@H](COC(=O)CP(=O)(O)OCCNC(=O)CCl)[C@@H](O)[C@H]2O)c(=O)[nH]1`, for which, in test [1], the T1/2 was 47 h. In test [2], this compound yielded a Ki of 2200 nM. Moreover, the Kinact in test [3] is 0.053 min⁻¹. The Ratio in test [4] was found to be 0.02 min⁻¹ µM⁻¹.
As to `Nc1nc2c(ncn2[C@@H]2O[C@H](COC(=O)CS(=O)(=O)NCCNC(=O)CCl)[C@@H](O)[C@H]2O)c(=O)[nH]1`, the T1/2 in test [1] came to 24 h. In addition, in test [2], the Ki was more than 10000 nM.
On the same counts, the results for `Nc1nc2c(ncn2[C@@H]2O[C@H](CNc3c(NCCCNC(=O)CCl)c(=O)c3=O)[C@@H](O)[C@H]2O)c(=O)[nH]1` are 13 h and more than 25000 nM.
On the same counts, the results for `COC(=O)/C=C/CCCOP(=O)(O)CP(=O)(O)OC[C@H]1O[C@@H](n2cnc3c(=O)[nH]c(N)nc32)[C@H](O)[C@@H]1O` are 120 h and more than 20000 nM.
Take `Nc1nc2c(ncn2[C@@H]2O[C@H](COP(=O)(O)CP(=O)(O)OCCCNC(=O)CCl)[C@@H](O)[C@H]2O)c(=O)[nH]1`: the T1/2 in test [1] came to 2.5 h. Moreover, in test [2], the Ki turned out to be 374 nM. For the same compound, the Kinact in test [3] amounted to 0.07 min⁻¹. For the same compound, in test [4], the Ratio came out at 0.2 min⁻¹ µM⁻¹.

The values are drawn from ChEMBL document CHEMBL3870358, “Covalent Guanosine Mimetic Inhibitors of G12C KRAS” (ACS Med Chem Lett, 2017).
